Counter-ions that a name gives are not always drawn. The source made the active and inactive calls. The rule behind the calls is not given here.
Tests used:
KB = experiment: Cytotoxicity against human KB cells by MTT assay; assay type: functional, cell-based
Outline: (§1)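 MTT assay in human tumour lines. IC50 is the compound concentration giving a 50% drop in optical density relative to untreated cells. Values are means of three independent determinations.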

786-0 = experiment: Cytotoxicity against human 786-0 cells by MTT assay; assay type: functional, cell-based; outline: as §1
HepG2 = experiment: Cytotoxicity against human HepG2 cells by MTT assay; assay type: functional, cell-based; outline: as §1
MCF7 = experiment: Cytotoxicity against human MCF7 cells by MTT assay; assay type: functional, cell-based; outline: as §1
OS-RC-2 = experiment: Cytotoxicity against human OS-RC2 cells by MTT assay; assay type: functional, cell-based; outline: as §1
769-P = experiment: Cytotoxicity against human 769-P cells by MTT assay; assay type: functional, cell-based; outline: as §1
[1] = Cytotoxicity against human BCG823 cells by MTT assay; assay type: functional, cell-based; outline: as §1
HT-29 = experiment: Cytotoxicity against human HT-29 cells by MTT assay; assay type: functional, cell-based; outline: as §1
A-375 = experiment: Cytotoxicity against human A375 cells by MTT assay; assay type: functional, cell-based; outline: as §1
CWR22R = experiment: Cytotoxicity against human 22Rv1 cells by MTT assay; assay type: functional, cell-based; outline: as §1
Calf thymus DNA [2] = experiment: Binding affinity to calf thymus DNA assessed as change in melting temperature at drug/DNA ratio 0.2 at pH 7.4; assay type: nucleic-acid assay; conditions: Bos taurus
Outline: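 Thermal denaturation of calf thymus DNA in PE buffer (1 mM Na₂HPO₄, 0.1 mM EDTA, pH 7.4), drug/DNA ratio 0.2; ΔTm taken as Tm of drug–DNA complex minus Tm of DNA alone.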

Calf thymus DNA [3] = experiment: Binding affinity to calf thymus DNA at pH 7.4 by UV-vis spectroscopy; assay type: nucleic-acid assay; conditions: Bos taurus
Outline: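 UV absorption spectra recorded in PE buffer (1 mM Na₂HPO₄, 0.1 mM EDTA, pH 7.4) with CT-DNA increasing from 0.0 to 0.2 mM. Quartz cells with 10 mm path, room temperature.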

Calf thymus DNA [4] = experiment: Binding affinity to calf thymus DNA assessed as fluorescence quenching at 10 uM by spectrofluorimeter analysis; assay type: nucleic-acid assay; conditions: Bos taurus
Outline: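 Compound held fixed at […] in PE buffer (1 mM Na₂HPO₄, 0.1 mM EDTA, pH 7.4), titrated with CT-DNA. Fluorescence quenching recorded on a spectrofluorometer, excitation 372 nm.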

Which results are given for `CCN(CC)CCCCNCc1cc2c3ccccc3n(Cc3ccc(F)cc3)c2cn1`?
IC50 (KB): 6.5 µM; IC50 (786-0): 5.8 µM; IC50 (HepG2): 2.5 µM; IC50 (MCF7): 20.2 µM; IC50 (OS-RC-2): 31.7 µM; IC50 (769-P): 2.9 µM; IC50 [1]: 9.4 µM; IC50 (HT-29): 10.1 µM; IC50 (A-375): 6.5 µM; IC50 (CWR22R): 9.6 µM

What does the source list for `CCCCn1c2ccccc2c2cc(CNCCCCN(CC)CC)ncc21`?
IC50 (KB): 10.2 µM; IC50 (786-0): 14.1 µM; IC50 (HepG2): 8 µM; IC50 (MCF7): 23.4 µM; IC50 (OS-RC-2): 71.7 µM; IC50 (769-P): 8 µM; IC50 [1]: 23.4 µM; IC50 (HT-29): 27.4 µM; IC50 (A-375): 15.2 µM; IC50 (CWR22R): 13.5 µM

Which results are given for `CCN(CC)CCNCc1cc2c3ccccc3n(Cc3ccccc3)c2cn1`?
IC50 (KB): 8.2 µM; IC50 (786-0): 14.4 µM; IC50 (HepG2): 13.1 µM; IC50 (MCF7): 68.1 µM; IC50 (OS-RC-2): > 100 µM; IC50 (769-P): 2 µM; IC50 [1]: 9.7 µM; IC50 (HT-29): 5.2 µM; IC50 (A-375): 39.1 µM; IC50 (CWR22R): 15.9 µM

With `CCN(CC)CCCNCc1cc2c3ccccc3n(Cc3ccccc3)c2cn1` as the compound, how does the IC50 (KB) read?
The IC50 was 4.9 µM.

What about the ΔTm (Calf thymus DNA [2]) of the same compound?
Its ΔTm is 15.6 °C.

And the IC50 (786-0)?
Its IC50 is 6.4 µM.

What about the IC50 (HepG2) of the same compound?
Its IC50 is 4.4 µM.

What about the IC50 (MCF7) of the same compound?
Its IC50 is 32.5 µM.

What about the IC50 (OS-RC-2) of the same compound?
Its IC50 is 14.5 µM.

What about the IC50 (769-P) of the same compound?
The IC50 was 1.5 µM.

And the IC50 [1]?
Its IC50 is 2.8 µM.

And the IC50 (HT-29)?
Its IC50 is 3.7 µM.

And the IC50 (A-375)?
Its IC50 is 17.5 µM.

And the IC50 (CWR22R)?
Its IC50 is 7.3 µM.

With `COc1cccc2c1C(=O)c1c(O)c3c(c(O)c1C2=O)C[C@@](O)(C(=O)CO)C[C@@H]3O[C@H]1C[C@H](N)[C@H](O)[C@H](C)O1` [DOXORUBICIN HYDROCHLORIDE] as the compound, how does the IC50 (KB) read?
Its IC50 is 0.6 µM.

And the IC50 (786-0)?
Its IC50 is 3.1 µM.

And the IC50 (HepG2)?
The IC50 was 1 µM.

What about the IC50 (OS-RC-2) of the same compound?
Its IC50 is less than 1 µM.

What about the IC50 (769-P) of the same compound?
Its IC50 is 11.5 µM.

What about the IC50 [1] of the same compound?
The IC50 was less than 1 µM.

What about the IC50 (HT-29) of the same compound?
Its IC50 is 4.2 µM.

What about the IC50 (A-375) of the same compound?
The IC50 was 17.2 µM.

What about the IC50 (CWR22R) of the same compound?
The IC50 was less than 1 µM.

With `CCN(CC)CCNCc1cc2c3ccccc3n(Cc3cccc(Cl)c3)c2cn1` as the compound, how does the IC50 (KB) read?
The IC50 was 21.6 µM.

What about the IC50 (786-0) of the same compound?
Its IC50 is 47.6 µM.

What about the IC50 (HepG2) of the same compound?
Its IC50 is 17.7 µM.

What about the IC50 (MCF7) of the same compound?
Its IC50 is 42.2 µM.

What about the IC50 (OS-RC-2) of the same compound?
Its IC50 is 52.3 µM.

And the IC50 (769-P)?
The IC50 was 19.3 µM.

What about the IC50 [1] of the same compound?
Its IC50 is 37.9 µM.

What about the IC50 (HT-29) of the same compound?
Its IC50 is 19.7 µM.

What about the IC50 (A-375) of the same compound?
Its IC50 is 22.7 µM.

What about the IC50 (CWR22R) of the same compound?
The IC50 was 58.5 µM.

Which IC50 (KB) does the source give for `CCN(CC)CCCNCc1cc2c3ccccc3n(CCCc3ccccc3)c2cn1` here?
Its IC50 is 4.8 µM.

What about the ΔTm (Calf thymus DNA [2]) of the same compound?
The ΔTm was 18.8 °C.

And the IC50 (786-0)?
Its IC50 is 8.3 µM.

What about the IC50 (HepG2) of the same compound?
Its IC50 is 3.8 µM.

And the IC50 (MCF7)?
The IC50 was 13.8 µM.

What about the IC50 (OS-RC-2) of the same compound?
Its IC50 is 13.1 µM.

And the IC50 (769-P)?
The IC50 was 5.1 µM.

And the IC50 [1]?
The IC50 was 7.4 µM.

What about the Activity (Calf thymus DNA [3]) of the same compound?
The Activity was “Active”.

And the IC50 (HT-29)?
The IC50 was 2.6 µM.

And the IC50 (A-375)?
Its IC50 is 8.9 µM.

What about the IC50 (CWR22R) of the same compound?
The IC50 was 7.7 µM.

What about the Activity (Calf thymus DNA [4]) of the same compound?
Its Activity is “Active”.

Which IC50 (KB) does the source give for `CCN(CC)CCNCc1cc2c3ccccc3n(CCCc3ccccc3)c2cn1` here?
Its IC50 is 9.7 µM.

What about the IC50 (786-0) of the same compound?
Its IC50 is 11.2 µM.

And the IC50 (HepG2)?
Its IC50 is 7.2 µM.

And the IC50 (MCF7)?
The IC50 was 27.7 µM.

And the IC50 (OS-RC-2)?
The IC50 was 43.9 µM.

What about the IC50 (769-P) of the same compound?
The IC50 was 7.3 µM.

And the IC50 [1]?
Its IC50 is 14.2 µM.

And the IC50 (HT-29)?
Its IC50 is 4.2 µM.

What about the IC50 (A-375) of the same compound?
The IC50 was 5.9 µM.

What about the IC50 (CWR22R) of the same compound?
The IC50 was 8.2 µM.

For `CCN(CC)CCCNCc1cc2c3ccccc3n(C)c2cn1`, which IC50 (KB) is on record?
Its IC50 is 59.7 µM.

And the ΔTm (Calf thymus DNA [2])?
The ΔTm was 24.5 °C.

And the IC50 (786-0)?
Its IC50 is 87.6 µM.

What about the IC50 (HepG2) of the same compound?
The IC50 was 96.1 µM.

And the IC50 (MCF7)?
Its IC50 is greater than 100 µM.

What about the IC50 (OS-RC-2) of the same compound?
Its IC50 is greater than 100 µM.

And the IC50 (769-P)?
The IC50 was greater than 100 µM.

What about the IC50 [1] of the same compound?
The IC50 was greater than 100 µM.

What about the IC50 (HT-29) of the same compound?
The IC50 was 35.7 µM.

What about the IC50 (A-375) of the same compound?
The IC50 was greater than 100 µM.

What about the IC50 (CWR22R) of the same compound?
Its IC50 is greater than 100 µM.

For `CCN(CC)CCCNCc1cc2c(cn1)[nH]c1ccccc12`, which IC50 (KB) is on record?
The IC50 was greater than 100 µM.

And the ΔTm (Calf thymus DNA [2])?
Its ΔTm is 12.6 °C.

What about the IC50 (786-0) of the same compound?
Its IC50 is greater than 100 µM.

What about the IC50 (HepG2) of the same compound?
The IC50 was 93.7 µM.

And the IC50 (MCF7)?
The IC50 was greater than 100 µM.

What about the IC50 (OS-RC-2) of the same compound?
Its IC50 is 67.4 µM.

And the IC50 (769-P)?
Its IC50 is 75.3 µM.

What about the IC50 [1] of the same compound?
The IC50 was greater than 100 µM.

What about the Activity (Calf thymus DNA [3]) of the same compound?
The Activity was “Active”.

What about the IC50 (HT-29) of the same compound?
Its IC50 is greater than 100 µM.

What about the IC50 (A-375) of the same compound?
Its IC50 is greater than 100 µM.

What about the IC50 (CWR22R) of the same compound?
The IC50 was greater than 100 µM.

What about the Activity (Calf thymus DNA [4]) of the same compound?
The Activity was “Active”.
